Arbovirus inh – blocks arbovirus infection; hit rate 0.37% among 200,000; inhibition, % at 10 µM; arbovirus infection cell-based antiviral screen; in the data active = inhibition above about 30%
Mdm2 ligase inh – blocks human Mdm2 ubiquitin ligase activity; cell-based MDM2 ubiquitination luciferase reporter, 2 h; 0 = plate control, 100 = twice control, blank-subtracted; signal enhancement, % at 5 µM; hit rate 0.11% among 210,000;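 active = signal enhancement of 30% or more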;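 note: luminescence tracks abundance of the self-degrading MDM2-luciferase fusion protein; higher signal means inhibition of MDM2 E3 ligase activity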
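Material: stable MDM2–luciferase fusion reporter cells / Quantity: 2000 cells/well / Dosing: single 5 µM compound dose, 0.2% final DMSO / Buffer or medium: DMEM / Schedule: 4 h cell settling then 2 h compound exposure, 37 °C / Detection: luminescence with SteadyLite reagent, 15 min at room temperature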
Rad51 HR inh – blocks human Rad51 in homologous recombination; Q06609; hRad51 DNA strand exchange, fluorescence dequenching; inhibition, % at 10 µM; hit rate 0.085% among 200,000; AID 1385;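 active = inhibition above 40% at the single screening dose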;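 note: 0% = DMSO control wells and 100% = blanks with heterologous ssDNA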
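Read-out basis: percent inhibition relative to plate controls and blanks / Assay system: human Rad51 nucleoprotein filaments preassembled on unlabelled ssDNA / Timing: filaments 15 min 37 °C, then compound 30 min / Control set: per-plate controls and blanks / Technique: fluorescence dequenching at 485/520 nm / Compound: 10 µM final, single point / Also added: Fluorescein- and BHQ1-tagged 47-mer duplex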
ABCG2 block – blocks JC-1 efflux by human ABCG2 transporter | Q9UNQ0 | IgMXP3 cells, flow cytometry | inhibition, % at 6.6 µM | hit rate 0.1% among 190,000;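 active = inhibition above 80%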;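 note: 0% = DMSO and 100% = nicardipine control wells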
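Read-out basis: Efflux inhibition in percent versus controls | Test system: ABCG2 IgMXP3 and barcoded ABCB1 CCRF-Adr cell mix | Quantity: 3 million cells/mL in well | Schedule: 10 min at 25 °C | Control set: Nicardipine as high control, DMSO as low control | Reagent: JC-1 as fluorescent efflux pump substrate | Signal: Flow cytometry of retained JC-1 fluorescence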
ABCB1 block – blocks JC-1 efflux by human ABCB1 transporter. hit rate 0.067% among 190,000. inhibition, % at 6.6 µM. CCRF-Adr cells, flow cytometry. AID 1326. P08183; in the data active = inhibition above about 40%;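 note: 0% = vehicle and 100% = reference inhibitor; higher value means more JC-1 retained so stronger ABCB1 efflux block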
Target sequence (P08183 whole entry, looked up): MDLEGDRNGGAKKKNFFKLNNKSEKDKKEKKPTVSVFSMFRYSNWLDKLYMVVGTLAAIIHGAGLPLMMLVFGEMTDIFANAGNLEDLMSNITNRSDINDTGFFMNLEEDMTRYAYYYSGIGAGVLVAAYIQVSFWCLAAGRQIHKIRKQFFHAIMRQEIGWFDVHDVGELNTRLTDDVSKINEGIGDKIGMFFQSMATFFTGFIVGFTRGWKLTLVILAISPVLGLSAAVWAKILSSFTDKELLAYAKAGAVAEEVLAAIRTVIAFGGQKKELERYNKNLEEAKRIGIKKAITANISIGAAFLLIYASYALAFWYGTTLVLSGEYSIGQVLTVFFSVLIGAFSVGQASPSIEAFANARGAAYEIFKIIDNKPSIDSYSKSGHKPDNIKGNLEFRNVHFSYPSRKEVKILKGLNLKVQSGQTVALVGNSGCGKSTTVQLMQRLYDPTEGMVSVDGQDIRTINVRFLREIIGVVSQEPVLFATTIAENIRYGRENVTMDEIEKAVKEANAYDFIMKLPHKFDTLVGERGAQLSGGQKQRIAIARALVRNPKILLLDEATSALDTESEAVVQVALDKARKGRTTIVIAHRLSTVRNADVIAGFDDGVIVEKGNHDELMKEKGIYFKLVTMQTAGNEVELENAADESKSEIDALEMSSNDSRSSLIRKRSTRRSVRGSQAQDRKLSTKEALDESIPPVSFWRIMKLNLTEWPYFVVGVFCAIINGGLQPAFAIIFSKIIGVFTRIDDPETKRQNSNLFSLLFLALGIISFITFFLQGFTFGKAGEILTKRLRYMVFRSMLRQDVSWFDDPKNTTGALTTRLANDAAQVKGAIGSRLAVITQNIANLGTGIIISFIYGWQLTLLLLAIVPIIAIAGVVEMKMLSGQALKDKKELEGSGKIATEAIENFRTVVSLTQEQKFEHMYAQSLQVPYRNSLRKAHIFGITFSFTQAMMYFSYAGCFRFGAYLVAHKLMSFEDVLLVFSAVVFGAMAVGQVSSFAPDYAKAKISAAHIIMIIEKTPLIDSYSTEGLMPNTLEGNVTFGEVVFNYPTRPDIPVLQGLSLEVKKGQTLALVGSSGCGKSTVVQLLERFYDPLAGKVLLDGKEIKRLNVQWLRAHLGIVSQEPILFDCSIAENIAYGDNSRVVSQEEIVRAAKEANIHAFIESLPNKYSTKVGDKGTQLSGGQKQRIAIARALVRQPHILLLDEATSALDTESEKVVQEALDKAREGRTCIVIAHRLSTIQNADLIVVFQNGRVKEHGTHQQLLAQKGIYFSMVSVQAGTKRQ
ABCB1 single pt – confirmation of human ABCB1 transporter inhibitors, ABCG2 counter-screen | shares compounds with ABCG2 block | CCRF-Adr cells, JC-1 efflux, flow cytometry | inhibition, % at 6.6 µM | hit rate 7% among 270;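 active = inhibition of pump activity above 50%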;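 note: 0% = DMSO and 100% = nicardipine full pump inhibition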
ABCG2 confirm – inhibits human ABCG2 efflux, confirmed at single point; IgMXP3 cells, JC-1 efflux, flow cytometry; hit rate 6% among 270; AID 1453; inhibition, % at 6.6 µM; shares compounds with ABCG2 block;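 active = inhibition above 50%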;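 note: 0% = DMSO wells and 100% = nicardipine pump inhibitor wells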
IgMXP3 autofluor – compound fluoresces at 488/530 nm in IgMXP3 cells; fluorescence at 6.6 µM; hit rate 30% among 270; shares compounds with ABCG2 block; compound autofluorescence 488/530 nm, flow; stronger effect = higher value;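 active = fluorescence in ABCG2-expressing cells above the plate's control-well mean plus 3 SD, cut at about 15 in these data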;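 note: median cell fluorescence with compound minus that of DMSO-treated control cells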
CCRF-Adr fluor – counter-screen for ABCB1 inhibitors: compound fluorescence in CCRF-Adr cells; shares compounds with ABCG2 block; compound autofluorescence 488/530 nm, flow cytometry; stronger effect = higher value; fluorescence at 6.6 µM; hit rate 30% among 270; AID 1483;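 active = fluorescence beyond the plate control mean plus 3 SD, with a fluorescence-to-maximum score over 2, cut at about 25 in these data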
The depositor's hits bear a star; x = no result given; + = active, no number. Compounds with a hit are over-represented: about 0.62% of the library has one in this group of screens.

SMILES	Arbovirus inh	Mdm2 ligase inh	Rad51 HR inh	ABCG2 block	ABCB1 block	ABCB1 single pt	ABCG2 confirm	IgMXP3 autofluor	CCRF-Adr fluor
CCOCCCNC(=S)NCCCNc1nc2c(C)cc(C)cc2cc1C#N	-26	-2	-5	5	1	x	x	x	x
CCOC(=O)CSc1nc2cc(C)cc(C)c2cc1C#N	-4	-16	-9	99*	2	1	16	61*	0.71
CC(=O)Nc1ccc(Nc2ccc(S(=O)(=O)C(F)(F)F)cc2[N+](=O)[O-])cc1	11	-16	-2	92*	1	1	55*	-2.2	-4.4
Fc1ccc(NC(=S)NNc2ncc(C(F)(F)F)cc2Cl)c(F)c1	-7	-1	-2	12	2	x	x	x	x
O=C(NCc1ccccc1Cl)C1CCC(CNc2c(N3CCOCC3)c(=O)c2=O)CC1 (configuration not stated)	x	0	10	x	x	x	x	x	x
CCN(CC)c1ccc(/C=N\NC(=O)c2cccc3cc[nH]c23)cc1	x	-1	x	x	x	x	x	x	x
O=C(Nc1ccc(C(=O)O)cc1)Nc1ccc(F)cc1F	4	0	1	190*	51*	1	1	1.4	-1.9
COc1ccc2c(c1)sc(=N)n2C	6	-23	-2	1	0	x	x	x	x
CCOC(=O)Cc1csc(NC(=O)CSc2nc(N)c3c(C)c(C)sc3n2)n1	-2	-18	-7	34	6	x	x	x	x
CCCn1c2c(c(O)c(C(=O)Nc3nc(C)cs3)c1=O)CCCC2	12	-11	-3	0	0	x	x	x	x
CCCCn1c(O)c(N=Nc2ccccn2)c2ccccc21	2	-3	1	79	2	0	51*	1.3	15
O=[N+]([O-])c1ccccc1-c1nc(-c2ccc(Br)o2)no1	-2	-26	0	90*	2	2	28	-0.34	0.61
NC(=S)N=Nc1c(O)[nH]c2ccc(F)cc12	2	-13	-13	80	0	0	21	-1.9	-3.8
Cc1nc2c(C(=O)NCCc3ccccc3)c[nH]n2c(=O)c1Cl	10	5	1	0	0	x	x	x	x
COc1ccc(OC)c(C(=O)COC(=O)c2cc(C)oc2C)c1	5	-6	-6	80	1	0	35	-1.8	-2.2
COc1ccccc1NC(=O)/C(=C/c1cccc([N+](=O)[O-])c1)c1ccccc1	2	-13	6	57	3	-1	24	4.8	13
O=C(CNC(=O)c1ccccc1)Nc1cccc(C(F)(F)F)c1	0	-11	-2	+	x	2	13	73*	33*
O=C(CSc1nnc(-c2ccccc2)c(-c2ccccc2)n1)NC1CCS(=O)(=O)C1 (configuration not stated)	3	-9	13	3	1	x	x	x	x
O=C(CSc1nnc(CNc2ccccc2)o1)N1CCCc2ccccc21	7	-5	x	1	1	x	x	x	x
CC(=O)Nc1ccc(C(=O)OCC(=O)c2cccc([N+](=O)[O-])c2)cc1	0	-7	-15	82*	0	0	46	-1.6	-4.8
COc1ccc(CNC(=O)CNC(=O)c2c(C)nn(C)c2Cl)cc1	3	-8	17	9	2	x	x	x	x
Cc1sc2ncnc(NCC3COc4ccccc4O3)c2c1C (configuration not stated)	17	-30	-7	82*	0	1	28	-2.1	-3
COc1ccc(C(=O)Cn2nnc(-c3ccccc3NC(=O)C3CC3)n2)cc1	6	-13	4	82*	6	0	4	70*	8.2
Cc1ccc(C)c(-n2c3nc(=O)[nH]c(=O)c-3cc3cc([N+](=O)[O-])ccc32)c1	18	4	x	3	0	x	x	x	x
COc1ccc(NC(=O)CN2CCN(C3c4ccccc4-c4ccccc43)CC2)c(OC)c1	-7	2	-6	76	22	35	25	-0.44	-0.39

Assay outcomes as filed in PubChem BioAssay.
